# A selection: hits, their analogues and other compounds. The true share with any hit is near 1.8%.
# PPC-1+TRAIL kill – compounds killing PPC-1 cancer cells with TRAIL present (potentiator screen, no TRAIL-free arm) | cell killing (% activity), % at 4 µM or 5 µM | 0.41% of 220,000 active | AID 1443 | PPC-1 cells + TRAIL, ATPLite viability luminescence;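 active = cell killing above 50% in the first pass at 4 µM, then a duplicate retest at 5 µM averaging 50% or more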;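 note: plate controls were cells with TRAIL plus DMSO for no effect and medium-only wells lacking cells for full effect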
# STAT3 act – increases IL-6 driven STAT3 reporter signal; U3A cells, IL-6 STAT3-luciferase reporter, luminescence; 100% = signal with IL-6 EC80 alone; activation (% of control), % at 5.6 µM; 0.91% of 190,000 active; AID 871;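 active = activation above the screen-wide mean of compound activation plus 3 SD, cut at about 130% in these data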;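 note: 0% = background luminescence of wells with medium and substrate only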
#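 Test system: human U3A cells carrying STAT3-luciferase construct; control set: IL-6-only wells as 100% reference; timing: compound pre-incubation 1 h before IL-6, then 6 h stimulation at 37 °C; also added: IL-6 stimulus at 33 ng/mL final; evaluation: % activation versus median of IL-6-stimulated wells; detection: reporter luminescence signal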
# STAT1 blocker – reduces IFN-gamma driven STAT1 reporter signal; NIH 3T3 STAT1-luciferase reporter, luminescence; 0.35% of 200,000 active; AID 920; inhibition, % at 5.5 µM;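 active = inhibition above a set limit, the mean inhibition across all tested compounds plus 3 SD, cut at about 34% in these data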;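 note: 0% = IFN-gamma with DMSO and 100% = IFN-gamma with 300 µM nifuroxazide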
# C8 TRAIL sens – caspase-8 TRAIL sensitization; 1% of 360,000 active; NB7+C8 cells + TRAIL, ATPlite viability luminescence; AID 624354; inhibition (viability loss, TRAIL sensitization), % at 10 µM;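 active = compounds causing at least 50% loss of cell viability in the single-dose screen, relative to plate controls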
# STAT3 inh – STAT3 signaling inhibition | U3A cells, IL-6 STAT3-luciferase reporter, luminescence; host cell line lacks STAT1 | inhibition, % at 5.5 µM | 0.89% of 190,000 active | AID 862;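 active = inhibition above the mean inhibition across all screened compounds plus 3 SD, cut at about 44% in these data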;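 note: 0% = DMSO only wells and 100% = 100 µM nifuroxazide control wells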
# Starred values were filed as active, the others as inactive; . = not tested or not shown.
SMILES,PPC-1+TRAIL kill,STAT3 act,STAT1 blocker,C8 TRAIL sens,STAT3 inh
COC(=O)[C@@]12C[C@@H](CC(=O)NCCCCc3ccccc3)C(=O)N(Cc3ccc4c(c3)OCO4)C1=CCC(C)(C)C2,.,.,.,11,.
Cc1nc(NC(=O)c2ccccc2)sc1-c1csc(Nc2ccc(Cl)cc2)n1,15,86,-10,.,28
Cn1cccc1/C=C1\Cc2ccccc2C1=O,-2,101,-44,16,1
COc1ccc(Cl)cc1C(=O)Nc1ccc2c(c1)OCCO2,.,.,.,52*,.
O=C(CC1C(=O)NCCN1Cc1ccc(Cl)c(F)c1)NC1CCC1 (stereo not given),.,.,.,9,.
Cc1ccc(C(=O)Nc2ccc(CC(=O)O)cc2)o1,13,96,2,9,10
COc1cc(/C=N/NC(=O)c2csc3c2CCCC3)ccc1OCCN1CCOCC1,.,.,.,-1,.
CC(C)(C)OC(=O)NCCCCCNC(=O)c1nc[nH]c1C(=O)NCc1ccc(CNC(=O)OC(C)(C)C)cc1,.,.,.,58*,.
CCCNC(=O)C1(C)CCCN(C(=O)c2c(C)noc2C)C1 (stereo not given),.,.,.,2,.
O=C(Nc1cccc(C(=O)NC2CC2)c1)c1ccc(Cl)c(S(=O)(=O)N2CCOCC2)c1,.,.,.,-1,.
COc1ccc(NC(=O)/C(Cl)=C(/Cl)S(=O)Cc2ccccc2)cn1 (stereo not given),2,99,-112,96*,8
O=C(c1cccs1)N1CCCc2ccccc21,-17,106,-3,-9,-4
Nc1c(C(=O)O)cnc2c(-c3ccc(Cl)cc3)cnn12,34,107,-104,20,4
CCOc1ccccc1NC(=O)COC(=O)c1ccc2ccccc2n1,.,.,.,-4,.
Cc1cc(C)c(CN2CCN(CCCn3cnc(C(=O)Nc4ccc(C)c(C)c4)n3)CC2)c(C)c1,.,.,.,21,.
Cn1c2ccccc2c2cc(C(=O)NNC(=O)CCl)sc21,1,137*,-37,18,-25
Clc1ccc(-c2cn3cc(Cl)ccc3n2)cc1,.,.,.,41,.
O=C(Nc1nc2ccccc2s1)c1ccc(OCC2CCCO2)cc1 (stereo not given),22,86,-87,67*,19
Cc1ccc(NC(=O)/C(C#N)=C/c2cn(CC(=O)NCc3ccco3)c3ccccc23)cc1C,46,113,3,41,-11
CCOC(=O)C1(C)CCN1C(=O)c1ccc(OC)c(C(F)(F)F)c1 (stereo not given),.,.,.,-10,.
O=C(NC(=S)Nc1ccccn1)c1ccc(-c2ccccc2)cc1,.,.,.,78*,.
O=c1c2ccccc2oc2ccc(-c3ccc4cc[nH]c4c3)cc12,.,.,.,53*,.
O=C(CCl)N1N=C(c2ccco2)CC1c1cccs1 (stereo not given),5,77,24,92*,29
C=CCn1c(/N=C/c2ccc(N(C)C)cc2)nc2ccccc21,0,95,4,-3,9
Cc1ccsc1/C=N/Nc1nc2ccccc2s1,21,144*,-82,25,-59
SMILES,PPC-1+TRAIL kill,STAT3 act,STAT1 blocker,C8 TRAIL sens,STAT3 inh
O=C(NCc1ccccc1)c1cccc(NC(=O)C2CC2)c1,.,.,.,28,.
CCOC(=O)c1cc(C#N)c(SCc2ccc(C#N)cc2)nc1C,.,136*,-4,5,-36
C=CCn1c(COc2ccccc2)nnc1SCc1ccc(C#N)cc1,6,98,1,7,12
CC1=C(C)C(OCCBr)N(c2cc(O)c(Cl)cc2F)C1=O (stereo not given),-15,.,.,-2,.
Cc1ccc(C(=O)Nc2ccc3c(c2)OCCO3)c(Cl)c1,.,.,.,83*,.
c1ccc2c(NCCCN3CCOCC3)c3ccccc3nc2c1,44,215*,-88,.,-127
C=CC[C@@H](CC(=O)N[C@H](CO)Cc1ccccc1)C(=O)N[C@H](COC(=O)[C@@H](CC=C)Cc1ccc(F)cc1)Cc1c[nH]c2ccccc12,.,.,.,34,.
COc1ccccc1/C=C/C1(C(=O)NC2CCCC2)CC(=O)N1c1ccc(C)cc1 (stereo not given),10,104,0,60*,-1
COc1ccc(Br)cc1CN1CCN(C(=O)c2cccc(F)c2)CC1,.,.,.,-6,.
COc1ccc(C(=O)/C(C#N)=N/Nc2ccc([N+](=O)[O-])cc2)cc1,47,54,37*,40,59*
COC(=O)CSc1nnc(NC(=O)c2ccc3c(c2)OCO3)s1,.,.,.,77*,.
CN1/C(=C\C(=O)c2cccs2)Sc2ccccc21,28,130,-75,64*,-30
CCC(=O)Nc1nc2ccc3sc(C)nc3c2s1,18,116,-79,8,-14
O=C(/C=C1\NCC2c3ccccc3CCN2C1=O)c1ccccc1 (stereo not given),-3,134*,1,3,-31
Cc1cc(C)c(-n2nnnc2SCC(=O)c2cccs2)c(C)c1,2,.,.,-6,.
Cc1ccc(C(=O)Nc2ccc3c(c2)OCCO3)cc1,.,.,.,84*,.
O=S1(=O)CCOC[C@H](Cc2ccccc2)N1Cc1cccc(C(F)(F)F)c1,.,.,.,8,.
O=C1CCCCC1Sc1nnc(-c2ccc3c(c2)OCO3)o1 (stereo not given),6,13,87*,53*,105*
Cc1nn(-c2ccccc2)c(C)c1NC(=O)COC(=O)C1CC(=O)N(CCc2ccccc2)C1 (stereo not given),.,.,.,-7,.
CC(C)CC1c2[nH]c3ccccc3c2CCN1CCCn1cccn1 (stereo not given),-6,133*,8,25,-31
Cc1ccc(C(=O)Nc2cccc(C(=O)O)c2)cc1,38,19,82*,.,98*
COc1ccc(C=NNC(=O)NN=Cc2ccc(OC)c(OC)c2)cc1OC,.,.,.,72*,.
Cc1oc2c(c1C(=O)O)C(=O)c1ccccc1C2=O,20,117,-3,13,-8
CCc1cccc(N(C(=O)c2csnn2)C(C(=O)NC2CCCCC2)c2cccnc2)c1 (stereo not given),.,.,.,17,.
C/C(=N\NC(=O)c1ccccc1F)c1cccc(NC(=O)c2ccc(C)cc2)c1,.,.,.,59*,.
SMILES,PPC-1+TRAIL kill,STAT3 act,STAT1 blocker,C8 TRAIL sens,STAT3 inh
COc1cc2c(cc1NC(=O)c1cccc([N+](=O)[O-])c1)oc1ccccc12,18,88,-15,50*,21
CCCCCN(C(=O)CCC(=O)OC(C)C(=O)Nc1ccccc1C)c1c(N)n(CCCC)c(=O)[nH]c1=O (stereo not given),.,.,.,10,.
O=C(Cc1cccs1)N/N=C/C(Cl)=C/c1ccccc1,.,113,-52,1,-1
Cc1cc(C)c2nc(C)cc(N/N=C/c3ccc(O)cc3)c2c1,.,.,.,81*,.
CCOC(=O)c1c(C)nc2c(c1-c1ccccc1)C(=O)c1ccccc1-2,23,90,0,25,22
CCOc1ccccc1Nc1ccc(C(=O)O)cc1NC(C)=O,54*,99,16,5,7
COc1ccc(C=NNC(=O)CCCC(=O)NN=Cc2ccc(OC)c(OC)c2)cc1OC,.,.,.,1,.
O=c1c2ccccc2oc2ccc(NCCCn3ccnc3)cc12,.,.,.,50*,.
COc1ccc([C@H]2CC(=O)C=C(c3ccnc4ccc(Cl)cc34)C2)cc1,.,.,.,13,.
Cc1ccc(N2CC(C(=O)Nc3ccc(S(=O)(=O)NCC4CCCO4)cc3)CC2=O)cc1C (stereo not given),.,.,.,-2,.
COc1cc(OC)c2c(-c3cccc(-c4ccc(N(C)C)cc4)c3)cc(=O)oc2c1,.,.,.,8,.
CCOc1ccc(CCN2C(=S)N([C@@H](CC(C)C)CN3CCCC3CN3C(=S)NC[C@@H]3Cc3ccccc3)C[C@@H]2CC(C)C)cc1 (stereo not given in full),.,.,.,15,.
